Source: ChEMBL document CHEMBL1275361, “Synthesis and evaluation of 5-substituted 9-hydroxypyrrolo[3,4-c]carbazole-1,3(2H,6H)-diones as check point 1 kinase inhibitors” (Bioorg Med Chem, 2010)
Active and inactive are the calls of the source. The calls are words filed in the database; no cut-off is given here.

Tests used:
ML-1a = experiment: Cytotoxicity against human ML-1a cells up to 10 uM after 48 hrs; type: functional, cell-based
In short: (§1)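 Cells grown in RPMI 1640 with 10% FBS at 37 °C, 5% CO2. Exponentially growing cells seeded, treated after 24 h with compound for 48 h. Viability read by CCK-8 (2 h development, absorbance 450 nm), expressed as percent of untreated control. Three separate experiments, each in triplicate.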

CCRF-CEM = experiment: Cytotoxicity against human CCRF-CEM cells up to 10 uM after 48 hrs; type: functional, cell-based; in short: as §1
[1] = target: T1, Serine/threonine-protein kinase Chk1 (Homo sapiens, UniProt O14757); experiment: Inhibition of human recombinant Chk1
T1 sequence (O14757 whole entry): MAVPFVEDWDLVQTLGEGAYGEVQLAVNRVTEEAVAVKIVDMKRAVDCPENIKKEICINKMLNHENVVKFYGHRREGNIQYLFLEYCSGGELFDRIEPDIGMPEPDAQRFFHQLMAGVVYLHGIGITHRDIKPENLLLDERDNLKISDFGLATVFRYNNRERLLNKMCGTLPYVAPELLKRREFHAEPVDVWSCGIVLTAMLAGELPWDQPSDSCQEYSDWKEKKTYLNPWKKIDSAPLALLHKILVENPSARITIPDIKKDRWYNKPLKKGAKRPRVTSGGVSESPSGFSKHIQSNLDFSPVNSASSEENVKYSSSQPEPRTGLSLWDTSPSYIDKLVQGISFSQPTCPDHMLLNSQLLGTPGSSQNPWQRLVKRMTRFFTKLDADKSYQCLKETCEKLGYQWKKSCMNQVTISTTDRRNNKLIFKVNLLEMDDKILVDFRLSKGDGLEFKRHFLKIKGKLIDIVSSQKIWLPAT
In short: (§2)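 Chk1 activity measured by K-LISA checkpoint kit ELISA, following phosphorylation of a Cdc25 substrate peptide. Absorbance read at 450/540 nm. Inhibition calculated from activity with versus without compound. IC50 is the concentration inhibiting peptide phosphorylation. Values are the mean of three separate determinations.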

HeLa = experiment: Cytotoxicity against human HeLa cells assessed as potentiation of SN-38-induced induction of DNA damaging activity at 5 uM after 48 hrs; type: functional
In short: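 HeLa cells kept in MEM with 10% FBS and 1% nonessential amino acids at 37 °C, 5% CO2. Seeded cells treated after 24 h with SN-38, with or without test compound, for 48 h. Live cells measured by CCK-8 (2 h, A450), viability as percent of untreated control. Three experiments in triplicate.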

[2] = target: T2, Serine/threonine-protein kinase Chk1 (Homo sapiens) (UniProt O14757); experiment: Inhibition of human recombinant Chk1 at 10 uM; in short: as §2
T2 sequence (whole entry): T1 sequence (O14757 whole entry)

[3] = target: T3, Aurora kinase A (Homo sapiens) (UniProt O14965); experiment: Inhibition of aurora A at 0.1 uM
T3 sequence (whole entry): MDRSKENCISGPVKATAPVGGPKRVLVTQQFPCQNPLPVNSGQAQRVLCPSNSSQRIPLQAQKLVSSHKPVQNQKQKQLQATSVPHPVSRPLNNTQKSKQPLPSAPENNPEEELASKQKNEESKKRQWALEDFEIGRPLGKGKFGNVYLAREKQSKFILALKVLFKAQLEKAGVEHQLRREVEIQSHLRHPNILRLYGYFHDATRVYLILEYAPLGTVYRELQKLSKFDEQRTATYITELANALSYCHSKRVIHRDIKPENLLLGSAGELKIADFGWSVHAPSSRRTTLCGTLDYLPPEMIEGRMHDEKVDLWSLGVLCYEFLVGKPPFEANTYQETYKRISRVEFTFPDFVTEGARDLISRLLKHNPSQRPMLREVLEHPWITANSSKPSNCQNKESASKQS
In short: (§3)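 Kinase panel run per ProfilerPro kit protocol. Compounds preincubated with enzyme 15 min at room temperature. Reaction started with peptide substrate (fixed 1.5 µM) and ATP at apparent Km, run 90 min, then stopped with termination buffer. Tested in duplicate. Read by microfluidic mobility-shift (Caliper), with product/(product+substrate) ratio as signal.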

[4] = Inhibition of CAMK2 at 0.1 uM; in short: as §3
[5] = target: Serine/threonine-protein kinase pim-2 (Homo sapiens) (UniProt Q9P1W9); experiment: Inhibition of PIM2 at 0.1 uM; in short: as §3
Chain of Serine/threonine-protein kinase pim-2 (Homo sapiens) (Q9P1W9 whole entry, looked up): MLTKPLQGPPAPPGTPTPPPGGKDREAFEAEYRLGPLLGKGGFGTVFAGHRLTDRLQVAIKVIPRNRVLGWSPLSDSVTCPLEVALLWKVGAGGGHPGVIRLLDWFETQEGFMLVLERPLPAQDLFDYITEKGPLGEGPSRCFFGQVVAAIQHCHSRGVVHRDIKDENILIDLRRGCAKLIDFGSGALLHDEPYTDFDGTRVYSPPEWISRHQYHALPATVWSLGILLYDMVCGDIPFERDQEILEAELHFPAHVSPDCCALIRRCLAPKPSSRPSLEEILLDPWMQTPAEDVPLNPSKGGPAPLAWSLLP

[6] = target: Serine/threonine-protein kinase Chk2 (Homo sapiens) (UniProt O96017); experiment: Inhibition of Chk2 at 0.1 uM; in short: as §3
Chain of Serine/threonine-protein kinase Chk2 (Homo sapiens) (O96017 whole entry): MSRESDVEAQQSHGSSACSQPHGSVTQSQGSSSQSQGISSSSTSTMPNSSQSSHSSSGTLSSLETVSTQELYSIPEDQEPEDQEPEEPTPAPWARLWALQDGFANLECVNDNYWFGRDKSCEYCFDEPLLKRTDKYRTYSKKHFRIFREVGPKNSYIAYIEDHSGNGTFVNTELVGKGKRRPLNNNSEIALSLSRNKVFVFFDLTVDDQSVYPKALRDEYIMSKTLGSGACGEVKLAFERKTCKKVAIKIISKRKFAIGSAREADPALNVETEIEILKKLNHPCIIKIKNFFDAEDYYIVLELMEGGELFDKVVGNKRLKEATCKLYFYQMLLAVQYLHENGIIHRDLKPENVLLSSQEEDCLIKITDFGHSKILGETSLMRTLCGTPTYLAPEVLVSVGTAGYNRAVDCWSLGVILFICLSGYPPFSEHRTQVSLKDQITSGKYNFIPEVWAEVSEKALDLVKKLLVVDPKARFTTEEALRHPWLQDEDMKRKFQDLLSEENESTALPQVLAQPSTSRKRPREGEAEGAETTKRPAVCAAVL

[7] = target: T4, Serine/threonine-protein kinase D2 (Homo sapiens) (UniProt Q9BZL6); experiment: Inhibition of PKD2 at 0.1 uM; in short: as §3
T4 sequence (whole entry): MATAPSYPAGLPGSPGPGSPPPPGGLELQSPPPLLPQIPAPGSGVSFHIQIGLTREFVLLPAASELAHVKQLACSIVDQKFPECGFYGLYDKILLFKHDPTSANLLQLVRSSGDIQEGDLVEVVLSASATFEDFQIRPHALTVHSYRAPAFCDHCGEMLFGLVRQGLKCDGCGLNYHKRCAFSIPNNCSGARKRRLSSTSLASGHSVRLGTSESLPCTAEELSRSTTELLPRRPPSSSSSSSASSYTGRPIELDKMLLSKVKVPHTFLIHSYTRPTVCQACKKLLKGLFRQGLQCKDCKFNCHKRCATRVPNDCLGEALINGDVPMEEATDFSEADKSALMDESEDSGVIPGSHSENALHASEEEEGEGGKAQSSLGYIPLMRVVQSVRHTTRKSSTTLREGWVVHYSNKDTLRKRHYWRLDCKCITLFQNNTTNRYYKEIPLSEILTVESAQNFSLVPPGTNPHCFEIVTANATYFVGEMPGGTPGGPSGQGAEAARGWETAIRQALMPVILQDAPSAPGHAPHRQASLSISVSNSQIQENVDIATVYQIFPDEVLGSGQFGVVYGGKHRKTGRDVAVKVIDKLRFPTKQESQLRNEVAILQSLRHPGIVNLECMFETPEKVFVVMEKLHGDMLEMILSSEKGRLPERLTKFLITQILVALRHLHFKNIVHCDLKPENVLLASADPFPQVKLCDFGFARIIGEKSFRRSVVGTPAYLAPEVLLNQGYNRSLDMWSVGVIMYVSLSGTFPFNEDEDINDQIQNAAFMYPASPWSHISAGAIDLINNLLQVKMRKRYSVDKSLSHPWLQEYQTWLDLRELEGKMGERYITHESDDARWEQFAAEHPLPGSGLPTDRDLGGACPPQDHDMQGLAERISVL

[8] = target: T5, 5'-AMP-activated protein kinase subunit beta-1 (Homo sapiens) (UniProt Q9Y478); experiment: Inhibition of AMPK at 0.1 uM; in short: as §3
T5 sequence (whole entry): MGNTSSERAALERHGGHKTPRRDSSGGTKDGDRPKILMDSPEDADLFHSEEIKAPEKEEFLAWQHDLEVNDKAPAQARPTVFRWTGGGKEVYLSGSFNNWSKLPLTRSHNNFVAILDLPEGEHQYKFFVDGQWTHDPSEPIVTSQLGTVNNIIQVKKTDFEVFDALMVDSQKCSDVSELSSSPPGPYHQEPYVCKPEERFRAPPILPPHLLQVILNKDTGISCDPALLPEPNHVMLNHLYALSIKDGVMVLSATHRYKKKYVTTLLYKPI

[9] = target: T6, Calcium/calmodulin-dependent protein kinase type IV (Homo sapiens) (UniProt Q16566); experiment: Inhibition of CAMK4 at 0.1 uM; in short: as §3
T6 sequence (whole entry): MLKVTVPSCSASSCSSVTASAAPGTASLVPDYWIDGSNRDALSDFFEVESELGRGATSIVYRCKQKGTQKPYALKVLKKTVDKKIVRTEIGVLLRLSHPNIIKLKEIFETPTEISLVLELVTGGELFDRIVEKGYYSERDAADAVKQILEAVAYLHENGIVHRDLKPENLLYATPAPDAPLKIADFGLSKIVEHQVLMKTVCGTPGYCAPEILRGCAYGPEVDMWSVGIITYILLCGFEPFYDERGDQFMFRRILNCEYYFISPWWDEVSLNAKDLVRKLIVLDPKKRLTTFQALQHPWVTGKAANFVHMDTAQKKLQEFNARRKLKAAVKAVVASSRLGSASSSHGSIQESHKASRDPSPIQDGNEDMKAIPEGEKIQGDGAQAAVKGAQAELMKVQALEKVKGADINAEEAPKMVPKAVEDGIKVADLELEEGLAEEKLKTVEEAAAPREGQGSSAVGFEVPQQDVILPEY

[10] = target: Serine/threonine-protein kinase MARK1 (Homo sapiens) (UniProt Q9P0L2); experiment: Inhibition of MARK1 at 0.1 uM; in short: as §3
Chain of Serine/threonine-protein kinase MARK1 (Homo sapiens) (Q9P0L2 whole entry, looked up): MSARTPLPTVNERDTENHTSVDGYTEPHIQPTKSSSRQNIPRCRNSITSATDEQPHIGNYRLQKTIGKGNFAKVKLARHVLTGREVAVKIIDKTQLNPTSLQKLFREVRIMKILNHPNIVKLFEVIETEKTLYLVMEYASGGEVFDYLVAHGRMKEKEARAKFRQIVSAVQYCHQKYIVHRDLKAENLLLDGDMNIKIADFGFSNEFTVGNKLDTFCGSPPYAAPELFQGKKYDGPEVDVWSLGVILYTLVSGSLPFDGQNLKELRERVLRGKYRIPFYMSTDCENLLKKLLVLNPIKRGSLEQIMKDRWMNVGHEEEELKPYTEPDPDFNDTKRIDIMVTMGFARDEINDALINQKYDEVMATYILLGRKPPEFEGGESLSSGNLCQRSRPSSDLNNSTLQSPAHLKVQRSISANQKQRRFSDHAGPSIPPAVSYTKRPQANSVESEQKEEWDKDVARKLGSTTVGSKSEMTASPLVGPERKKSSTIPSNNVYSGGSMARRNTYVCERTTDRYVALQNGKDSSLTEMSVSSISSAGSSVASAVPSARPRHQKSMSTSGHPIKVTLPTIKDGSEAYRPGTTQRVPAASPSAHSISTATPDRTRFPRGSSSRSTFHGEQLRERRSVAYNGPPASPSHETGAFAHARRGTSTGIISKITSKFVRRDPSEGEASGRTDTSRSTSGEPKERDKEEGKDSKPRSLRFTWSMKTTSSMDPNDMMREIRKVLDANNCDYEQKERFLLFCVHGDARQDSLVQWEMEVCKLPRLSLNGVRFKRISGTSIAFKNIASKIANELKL

| IC50 [1] | inhibition [2] | SMILES | Activity (ML-1a) | Activity (CCRF-CEM) | also measured |
| --- | --- | --- | --- | --- | --- |
| 235 nM |  | N=C(N)NCCCNC(=O)c1cccc(CNC(=O)c2cc3c(c4c2[nH]c2ccccc24)C(=O)NC3=O)c1 | inactive | inactive |  |
| 46 nM |  | NCCCNC(=O)c1cccc(CNC(=O)c2cc3c(c4c2[nH]c2ccc(O)cc24)C(=O)NC3=O)c1 | inactive | inactive |  |
|  | 27% | NC(=O)c1ccc(CNC(=O)c2cc3c(c4c2[nH]c2ccccc24)C(=O)NC3=O)cc1 |  |  |  |
|  | 1% | CC(C)(C)OC(=O)c1cc2c(c3c1[nH]c1ccccc13)C(=O)NC2=O |  |  |  |
| 251 nM |  | NCCCNC(=O)c1cccc(CNC(=O)c2cc3c(c4c2[nH]c2ccccc24)C(=O)NC3=O)c1 | inactive | inactive |  |
| 2.8 nM |  | N=C(N)NCCNC(=O)c1cccc(CNC(=O)c2cc3c(c4c2[nH]c2ccc(O)cc24)C(=O)NC3=O)c1 | inactive | inactive |  |
|  | 48% | N#Cc1cccc(CNC(=O)c2cc3c(c4c2[nH]c2ccccc24)C(=O)NC3=O)c1 |  |  |  |

Continued, compound first:

| SMILES | IC50 [1] | inhibition [2] | Activity (ML-1a) | Activity (CCRF-CEM) | also measured |
| --- | --- | --- | --- | --- | --- |
| CN[C@@H]1C[C@H]2O[C@@](C)([C@@H]1OC)n1c3ccccc3c3c4c(c5c6ccccc6n2c5c31)C(=O)N[C@H]4O |  |  | inactive | inactive |  |
| Cl.NCCNC(=O)c1cccc(CNC(=O)c2cc3c(c4c2[nH]c2ccc(O)cc24)C(=O)NC3=O)c1 | 31 nM |  | inactive | inactive | fold change (FC) (HeLa): 4 |
| O=C1NC(=O)c2c1cc(C(=O)O)c1[nH]c3ccccc3c21 |  | 46% |  |  |  |
| N=C(N)NCCNC(=O)c1cccc(CNC(=O)c2cc3c(c4c2[nH]c2ccccc24)C(=O)NC3=O)c1 | 123 nM |  | inactive | inactive |  |
| NC(=O)c1cccc(CNC(=O)c2cc3c(c4c2[nH]c2ccccc24)C(=O)NC3=O)c1 | 448 nM | 83% | inactive | inactive | inhibition [3]: Active; inhibition [4]: Active; inhibition [5]: Active; inhibition [6]: Active; inhibition [7]: Active; inhibition [8]: Active; inhibition [9]: Active; inhibition [10]: Active |
| N=C(N)NCCCNC(=O)c1cccc(CNC(=O)c2cc3c(c4c2[nH]c2ccc(O)cc24)C(=O)NC3=O)c1 | 22 nM |  | inactive | inactive |  |
| N#Cc1ccc(CNC(=O)c2cc3c(c4c2[nH]c2ccccc24)C(=O)NC3=O)cc1 |  | 46% |  |  |  |
| O=C1NC(=O)c2c1cc(C(=O)NCc1ccccc1)c1[nH]c3ccccc3c21 | 9000 nM | 71% |  |  |  |
| NCCNC(=O)c1cccc(CNC(=O)c2cc3c(c4c2[nH]c2ccccc24)C(=O)NC3=O)c1 | 336 nM |  | inactive | inactive |  |
